Screens deposited in PubChem by several laboratories.
PHOSPHO1 inh: PubChem AID 1565 | recombinant PHOSPHO1, absorbance phosphatase assay | inhibition, % at 13.3 µM | Phosphoethanolamine/phosphocholine phosphatase (Homo sapiens), Q8TCT1 | 290,000 compounds, 1.1% hits; in the data active = inhibition above about 60%
ALR H2O2 inh: inhibitors of human ALR sulfhydryl oxidase, primary screen, biochemical, H2O2 detection, HRP-luminol luminescence, single point; purified ALR, DTT oxidation; inhibition, % (concentration not given with the values); 290,000 compounds, 3.8% hits; AID 485317, 2010;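 active = mean replicate inhibition above about 79%, with every replicate also reaching it, limit read from the data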
Target sequence (P55789 whole entry, looked up): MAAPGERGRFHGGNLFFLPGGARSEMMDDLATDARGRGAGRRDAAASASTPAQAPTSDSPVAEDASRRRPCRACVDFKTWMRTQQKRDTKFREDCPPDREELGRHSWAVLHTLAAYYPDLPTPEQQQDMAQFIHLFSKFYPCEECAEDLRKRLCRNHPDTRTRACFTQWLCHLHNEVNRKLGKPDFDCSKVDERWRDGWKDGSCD
HSF1 activator: HSF-1 activators, primary screen, NIH3T3-HGL cells, MG132 stress, luminescence, single point | activation, % at 9 µM | 300,000 compounds, 1.7% hits | NIH3T3-HGL HSF-1 luciferase reporter, 8 h; 100% = twice DMSO control signal;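 active = mean replicate activation of at least 50% with a set share of replicates each reaching 50%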
HSF1 inhib: HSF1 inhibitors in luciferase reporter cells, primary screen, cell-based, NIH3T3, luminescence | NIH3T3-HGL HSE-luciferase, MG132-induced, luminescence 8 h; hits give low values | AID 2098, 2009 | 300,000 compounds, 0.77% hits | activity change, negative = inhibition, % at 7.5 µM (by protocol);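 active = more than half of replicate wells show activity change below -50%, luminescence cut by over half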;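 also: luciferase reports HSF-1 transcriptional activity via heat shock element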
AI-2 QS modul: Vibrio harveyi AI-2 quorum sensing modulators, primary screen, JMH597 strain, luminescence/OD600 ratio. activity change, % at 7.5 µM. AID 2094, 2009. Vibrio harveyi JMH597 AI-2 luminescence/OD600 ratio, 9 h; hits give low values; strain lacks LuxN and CqsS sensors; 0 = neutral-control median. 300,000 compounds, 0.4% hits; in the data active = activity change below about -75%, passing the limit was not always enough;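 also: luminescence divided by OD600 gain over 9 h not by final OD600 alone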
HCV core dimer: inhibitors of HCV core protein dimerization, primary screen, biochemical, TR-FRET, high-throughput; TR-FRET GST/Flag-core106 dimerization, 1536-well; inhibition, % at 5 µM; 300,000 compounds, 0.33% hits; AID 1899, 2009;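 active = inhibition above the mean of all tested compounds plus 3 SD, set per screening campaign, cut at about 45% in these data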
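Assay system – GST-tagged and Flag-tagged HCV core protein residues 1-106 · Quantity – core106 proteins, GST 13.5 nM and Flag 17 nM · Benchmarks – unlabelled core106 and no-GST-core106 wells · Read-out basis – percent inhibition of core106 dimerization signal · Detection – time-resolved FRET, ex 340 nm, em 617 and 671 nm · Schedule – 4 h at 22.5 °C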
Each line names hits and unclear results; the compound was inactive in the other large screens; ! = not confirmed by another sample. Only some compounds are listed: those with a hit (about 6.8% of all), similar ones and a draw of the others.

O=C(/C=C/c1cccc([N+](=O)[O-])c1)NC(=S)Nc1cccc(NC(=O)c2ccccc2Cl)c1	HSF1 activator 61
CS(=O)(=O)Nc1cccc(C2=NN(C(=O)c3ccccc3)C(c3cccs3)C2)c1 (stereo unspecified)	none
O=C(CCC1N=C2c3ccccc3N=C(SCc3ccccc3Cl)N2C1=O)NCc1ccco1 (stereo unspecified)	ALR H2O2 inh 99
CCN(Cc1ccccc1)C(=O)C1CCN(Cc2sccc2C)CC1	HSF1 inhib -56
CCOc1ccccc1NC(=O)C1CCN(C(=O)Cc2ccccc2)CC1	none
Cc1ccc(N2C=Nc3ccc(C)c4nc(C)cc2c34)cc1	none
O=C(COc1ccc(Br)cc1Br)NC(=S)N1CCCc2ccccc21	PHOSPHO1 inh 83, ALR H2O2 inh 93
COc1cccc(COC(=O)Nc2ccccc2F)c1	HSF1 activator 74
Cc1ccc(-c2nc(SCC(=O)N(C)C3CCS(=O)(=O)C3)[nH]c2-c2ccc(C)cc2)cc1 (stereo unspecified)	ALR H2O2 inh 98
CC1CC(C)CN(CCCNC(=O)c2nn(C)c3c2CS(=O)(=O)c2ccccc2-3)C1 (stereo unspecified)	none
Cn1c(C(=O)NCc2ccc3c(c2)OCO3)cc2sccc21	none
Nc1ccc2c(c1)C(=O)c1ccccc1-2	none (no result: PHOSPHO1 inh)
Cc1cc(C)cc(OCC(O)CN2C(=O)NC(C)(C)C2=O)c1 (stereo unspecified)	HSF1 activator 64.1
Cc1ccsc1C(=O)OCc1nnc(-c2ccccc2)o1	none (no result: PHOSPHO1 inh, HSF1 activator, HSF1 inhib, AI-2 QS modul, HCV core dimer)
O=C(c1c[nH]c2ccccc12)N1CCN(c2ccccc2)CC1	ALR H2O2 inh 87.4
Cc1ccccc1NS(=O)(=O)c1ccc(-c2ccc(=O)[nH]n2)o1	none
COc1ccc(C(=O)NCCc2c[nH]c3ccccc23)cc1	none
O=C(OCc1ccc(F)cc1)c1cc(S(=O)(=O)N2CCCCC2)ccc1N1CCOCC1	none (no result: PHOSPHO1 inh)
O=C(CSc1nnc(-c2ccco2)o1)c1ccc(O)cc1O	none
Cc1ccc(Nc2c(-c3ccccc3O)nc3ncccn23)cc1	ALR H2O2 inh 98.3
CC(O)c1n(C)c(Cl)c[n+]1C (stereo unspecified)	PHOSPHO1 inh 79
Cc1cc(C)c(S(=O)(=O)Cc2ccccc2)c(=O)[nH]1	none
Cc1ccc(C2=Nc3ccc(Br)cc3C(c3ccncc3)=NN2)cc1	none
COc1ccc(CCNC(=O)C2CCN(S(=O)(=O)c3ccc(C)cc3)CC2)cc1	none
CCOc1ccc(Cc2n[nH]c(=S)n2N)cc1	ALR H2O2 inh 96.3
CCOC(=O)N1CCC(N2C(=O)c3ccccc3C2=O)CC1	PHOSPHO1 inh 99
O=C(O)/C(=C\c1ccco1)NC(=O)c1ccccc1	ALR H2O2 inh 97
O=C(NCCc1ccc(Cl)cc1)C(=O)c1c[nH]c2ccccc12	none
Cc1ccc(C(=O)Nn2cnnc2)cc1S(=O)(=O)N1CCOCC1	none
Cc1csc(NC(=O)C2C3C=CC(O3)C2C(=O)O)n1 (stereo unspecified)	ALR H2O2 inh 97.8
COc1cc(SC)ccc1C(=O)Nc1nc2ccccc2[nH]1	HSF1 inhib -92.1
CCOC(=O)/C(=C\c1cccnc1)C(=O)c1cc(C(C)=O)c(Nc2ccccc2)s1	HSF1 inhib -93.2
COc1ccc(OCc2n[nH]c(=S)n2-c2ccc(C)cc2)cc1	PHOSPHO1 inh 92, ALR H2O2 inh inconclusive
COc1ccccc1CNC(=O)CN1C(=O)NC(Cc2ccccc2)(c2ccccc2)C1=O (stereo unspecified)	none (no result: PHOSPHO1 inh, HSF1 activator, HSF1 inhib, AI-2 QS modul, HCV core dimer)
O=C(Nc1ncc([N+](=O)[O-])s1)c1cccs1	ALR H2O2 inh 97!
O=C(Nc1nnc(-c2ccc3c(c2)CCCC3)o1)c1c(F)cccc1F	ALR H2O2 inh 95.2
